Bioassay records: PubChem, several laboratories
This is a sample that favours compounds with a hit; in the whole collection about 1.6% have one here.
SR-BI HDL uptake: inhibitors of mouse SR-BI mediated HDL lipid uptake. ldlA[mSR-BI] CHO cells, DiI-HDL uptake fluorescence, 3 h. inhibition, % at 12.5 µM. 0.96% of 320,000 active. Q61009. AID 488896;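 active = mean replicate inhibition of at least 70% and a set share of replicates each scoring 70 or more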;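 note: 0% = median of neutral control wells and 100% = median of positive control wells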
Target sequence (Q61009 whole entry, looked up): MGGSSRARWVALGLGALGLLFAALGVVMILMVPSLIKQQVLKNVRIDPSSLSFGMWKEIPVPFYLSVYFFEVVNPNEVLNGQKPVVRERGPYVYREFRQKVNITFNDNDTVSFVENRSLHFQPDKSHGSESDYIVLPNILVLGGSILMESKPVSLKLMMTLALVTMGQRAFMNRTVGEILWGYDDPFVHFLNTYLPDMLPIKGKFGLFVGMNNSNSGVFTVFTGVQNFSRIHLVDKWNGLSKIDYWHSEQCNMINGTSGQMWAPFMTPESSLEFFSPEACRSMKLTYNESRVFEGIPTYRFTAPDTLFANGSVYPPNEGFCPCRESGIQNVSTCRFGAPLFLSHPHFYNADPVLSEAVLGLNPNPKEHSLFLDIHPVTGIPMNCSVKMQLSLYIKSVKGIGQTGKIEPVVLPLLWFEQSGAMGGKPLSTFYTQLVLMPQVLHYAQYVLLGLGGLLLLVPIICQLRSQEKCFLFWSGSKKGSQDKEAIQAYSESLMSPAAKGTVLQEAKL
SR-BI DiI-HDL act: activators of SR-BI mediated HDL lipid uptake; CHO ldlA[mSR-BI] cells, DiI-HDL uptake fluorescence, 3 h; 100 = double the neutral-control signal; activation, % at 12.5 µM; 0.096% of 320,000 active;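 active = mean replicate activation of at least 60% and every replicate at or above 60%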;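 note: 0% = median plate neutral-control signal and 100% = twice that signal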
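Test system: SR-BI-overexpressing, LDLR-lacking CHO cells. Measured by: DiI fluorescence, bottom read. Medium: Ham's F12 with 0.5% BSA, HEPES 25 mM, pH 7.4. Timing: 3 h uptake period with compound, 37 °C.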
TAG inh: inhibitors of triacylglycerol accumulation; H9c2 cells, Nile Red lipid (TAG) fluorescence; cells loaded with 200 µM oleic acid; inhibition, % at 12.5 µM; 0.66% of 230,000 active; AID 651582;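 active = pattern-corrected inhibition of lipid staining of at least 50% with the nuclear-stain viability signal not falling by more than 50%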;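 note: 0% = DMSO wells and 100% = triacsin C control wells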
Vif imaging: HIV Vif inhibition | HEK293T cells, Vif self-association by quenched fluorescence, imaging, 24 h | inhibition, % at 7.49 µM | 0.35% of 340,000 active | AID 602346; in the data active = inhibition above about 50%, passing the limit was not always enough
A1 inh: inhibitors of the anti-apoptotic protein A1, read as caspase activation. MEF A1-2A-BIM cells, Caspase-Glo 3/7 luminescence, 3 h; percent of clofoctol response, vehicle zero. 0.066% of 330,000 active. caspase activation, % (concentration not given with the values);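 active = over half of replicate activation scores above 10%, or exactly half above 10 with the replicate mean above 10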
* marks the source's active call; other numbers are inactive results; u = inconclusive; x = no result given.

SMILES	SR-BI HDL uptake	SR-BI DiI-HDL act	TAG inh	Vif imaging	A1 inh
CC1CCCCC1NC(=O)COC(=O)c1ccc2c(c1)NC(=O)CS2 (configuration not stated)	-4	4	-12	-5	0
COc1ccc(NC(=O)c2cc(-c3ccccc3)nc3c2cnn3C(C)C)cc1	82*	-82	15	-2	0
COc1cc(NC(=O)c2ccc3c(c2)OCO3)c2ncccc2c1	78*	-78	15	35	-1
Cc1ccc(/C=N/c2sc3c(c2C#N)CCC3)s1	-3	3	1	53*	0
O=C(NC1CCCCC1)C(c1ccc(F)cc1)N(CCc1ccccc1)C(=O)CN1C(=O)c2ccccc2S1(=O)=O (configuration not stated)	-19	19	x	-1	18*
CCN(Cc1ccccc1)C(=O)COC(=O)c1cc(=O)[nH]c2ccccc12	6	-6	5	11	0
COc1ccc(CCC(=O)O)cc1OC	-4	4	-21	-1	1
CC1(C)NC(=O)N(c2ccc([N+](=O)[O-])c(C(F)(F)F)c2)C1=O	2	-2	-12	-6	0
Cc1oc(-c2cccs2)nc1CN1CCN(Cc2ccc(F)c(F)c2)C(CCO)C1 (configuration not stated)	x	x	-13	-1	0
CC1CC(C)CN(C(=O)Cn2cc(C=O)c3ccccc32)C1 (configuration not stated)	-14	14	-4	0	0
Cc1ccc(NC(=O)Cc2nnc(SCC(=O)NC3CCCC3)n2C)cc1C	-12	12	x	-10	0
COc1ccc(CCN2CC(C(=O)NCCc3cnn(C)c3)CCC2=O)cc1 (configuration not stated)	-9	9	x	-2	-1
O=[N+]([O-])c1ccc(N2CCN(S(=O)(=O)c3ccc(Cl)cc3)CC2)cc1NCC1CCCO1 (configuration not stated)	15	-15	x	57*	1
Cc1ccc(-c2nc3ncccc3o2)cc1NC(=O)c1ccc2c(c1)OCO2	-8	8	-2	51*	x
CN(CC(=O)N1CCN(c2ccccc2)CC1)C1CCCc2ccccc21 (configuration not stated)	-5	5	x	-16	1
COc1ccc(OC)c(S(=O)(=O)NC2CCSc3ccccc32)c1 (configuration not stated)	-7	7	x	-5	-1
COc1ccc(CNC(=O)CN(C(=O)c2csnn2)c2cccc3c2CCCC3)cc1	76*	-76	x	6	0
NC(=S)NN=C1c2cc(S(=O)(=O)N3CCOCC3)ccc2-c2ccc(S(=O)(=O)N3CCOCC3)cc21	24	-24	x	-12	0
CCOc1cc(NC(=O)c2ccco2)c(OCC)cc1NC(=O)c1cc(OC)c(OC)c(OC)c1	59	-59	23	u	0
COc1cc2c(cc1NC(=O)C1CCCO1)oc1ccccc12 (configuration not stated)	76*	-76	x	-13	-1
CCOC(=O)c1sc(NC(=O)c2cccc(S(=O)(=O)N3CCc4ccccc43)c2)c(C#N)c1C	76*	-76	3	-18	-1
COc1ccc(Nc2nc(-c3ccccc3O)nc3ccccc23)cc1	52	-52	x	0	0
Cc1ccc(CN2CCN(Cc3cn[nH]c3-c3cccc(F)c3)CC2CCO)o1 (configuration not stated)	-26	26	-23	-9	0
O=C1C(=O)N(Cc2cccs2)c2ccccc21	-9	9	10	1	0
O=C(Nc1ccccc1N1CCOCC1)c1cc2ccccc2o1	x	x	x	-6	-2
SMILES	SR-BI HDL uptake	SR-BI DiI-HDL act	TAG inh	Vif imaging	A1 inh
COc1ccc(-c2sc3cc4c(cc3c2C#CC2(N)CCCCC2)OCO4)cc1	43	-43	59*	-1	1
CCN(C(=O)COC(=O)/C(C#N)=C/c1ccc(OC)cc1)C1CCS(=O)(=O)C1 (configuration not stated)	-3	3	1	5	1
Cc1ccccc1C(=O)Nc1ccc(C(=O)N/N=C/c2ccncc2)cc1	29	-29	x	-1	0
Cc1nn(CCCC(=O)N2CCc3ccccc3C2)c(=O)c2cc3sccc3n12	2	-2	3	85*	0
COc1ccc(C(=O)Nc2nc(CC(=O)NCCc3cccc(OC)c3)cs2)cc1	73*	-73	-23	2	-2
CC/C(=N/Nc1ccc(Cl)cc1)c1cnnc(SC)n1	20	-20	x	-6	0
CCCc1nc(SCC(=O)NCC2CCCO2)c2c(=O)n(C)c(=O)n(C)c2n1 (configuration not stated)	17	-17	16	-11	0
Oc1ccc(/C=N/N2CCN(C3c4ccccc4-c4ccccc43)CC2)cc1O	38	-38	18	-2	29*
COC(=O)[C@@H]1C[C@H]2CC[C@H](O)C[C@H]2N1Cc1ccc(C)s1	-60	60*	1	2	0
COc1ccc(NC(=S)Nc2cccc(C(C)=O)c2)cc1OC	73*	-73	5	-2	0
COc1ccc(Cn2cc3c(-c4ccc(F)cc4)nnc-3c3cc(OC)c(OC)cc32)cc1	-19	19	-58	183	0
O=C(NN=Cc1ccccc1O)c1cccc([N+](=O)[O-])c1	129*	-129	30	2	x
O=C(NC1CCCCC1)C(c1ccc(F)cc1)N(Cc1ccccc1)C(=O)CN1C(=O)c2ccccc2S1(=O)=O (configuration not stated)	-2	2	x	-3	-1
O=C(Nc1ccc(NC(=O)c2cc3ccccc3o2)cc1)c1ccc2c(c1)OCCO2	73*	-73	19	-15	-1
NS(=O)(=O)c1ccc(N=Nc2c(-c3ccccc3)[nH]n(-c3nc(-c4ccccc4)cs3)c2=O)cc1	112*	-112	x	6	-1
COc1ccc(C(=O)CSc2nnc(-c3cc(C)on3)o2)cc1	-14	14	x	6	0
CCOC(=O)C1=C(O)/C(=C/c2cn(CC(=O)N3CCCC3)c3ccccc23)SC1=Nc1ccccc1	70*	-70	-22	4	x
Cc1nc(C)n(CC(=O)N2CCCC(C(=O)c3cccc4ccccc34)C2)n1 (configuration not stated)	41	-41	-1	-8	0
Nc1nc(CCl)nc(Nc2ccc3ccccc3c2)n1	10	-10	79*	-8	x
COc1cc2c(cc1NC(=O)Nc1ccc(C)cc1)oc1ccccc12	56	-56	26	x	0
Cc1cc(C(=O)Nc2sc3c(c2C#N)CCC(C)C3)cs1 (configuration not stated)	75*	-75	x	1	-2
COc1cc(NC(=O)c2ccco2)ccc1NC(=O)c1ccccc1Cl	64	-64	x	-4	0
CC1=C/C(=N\NC(=S)Nc2cccnc2)CC(C)(C)C1	2	-2	53*	0	x
CCNS(=O)(=O)c1ccc(CCC(=O)Nc2cc(Cl)ccc2Oc2ccccc2)cc1	49	-49	x	-21	0
C=C1C(=O)O[C@@H]2[C@H]1[C@@H](OC(=O)/C(C)=C/C)C/C(C)=C\C(=O)/C=C(\C)[C@@H]2O	-13	13	47	97*	2
C=CCN1C=C(C(C)=O)C(=O)CC1	-10	10	2	x	x
Nc1c(C(=O)Nc2nc3ccccc3s2)sc2nc(-c3cccs3)ccc12	u	-71	18	154*	-1
COc1ccc(C(=O)c2c3ccc(C(F)(F)F)cc3[n+]([O-])n2CCCN)cc1	-9	9	-33	-5	-1
O=[N+]([O-])c1ccc(Nc2cccc3c2[nH]c2c(-c4ccccc4)nccc23)c([N+](=O)[O-])c1	79*	-79	22	-1	x
